Results taken from ChEMBL document CHEMBL2311425, “Histone deacetylase (HDAC) inhibitors with a novel connecting unit linker region reveal a selectivity profile for HDAC4 and HDAC5 with improved activity against chemoresistant cancer cells” (J Med Chem, 2013).

Experiments:
A2780 [1] = assay: Potentiation of 5 uM cisplatin-induced toxicity in 5 uM cisplatin resistant human A2780 cells at 1 uM pretreated for 48 hrs followed by 5 uM cisplatin treatment by MTT assay; format: functional
A2780 [2] = assay: Potentiation of 5 uM cisplatin-induced toxicity in 5 uM cisplatin resistant human A2780 cells at 0.25 uM pretreated for 48 hrs followed by 5 uM cisplatin treatment by MTT assay; format: functional
KYSE-510 [3] = assay: Potentiation of 0.75 uM cisplatin-induced toxicity in 0.5 uM cisplatin resistant human KYSE-510 cells at 1.5 uM pretreated for 48 hrs followed by 0.5 uM cisplatin treatment by MTT assay; format: functional
Outline: (§1)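 Cisplatin-resistant Kyse510 CisR (derived by weekly cycles of cisplatin over 24−30 weeks), grown in RPMI 1640 with 10% FCS at 37 °C, 5% CO₂. Test agent added 48 h before cisplatin, then 72 h further incubation. Viability by MTT (read at 544/690 nm) relative to untreated control wells. Combination index by Chou−Talalay method. Mean of three experiments.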

KYSE-510 [4] = assay: Potentiation of 0.75 uM cisplatin-induced toxicity in 0.5 uM cisplatin resistant human KYSE-510 cells at 0.5 uM pretreated for 48 hrs followed by 0.5 uM cisplatin treatment by MTT assay; format: functional; outline: as §1
KYSE-510 [5] = assay: Potentiation of 0.75 uM cisplatin-induced toxicity in 0.5 uM cisplatin resistant human KYSE-510 cells at 0.25 uM pretreated for 48 hrs followed by 0.5 uM cisplatin treatment by MTT assay; format: functional; outline: as §1
A2780 [6] = assay: Potentiation of 1 uM cisplatin-induced toxicity in 5 uM cisplatin resistant human A2780 cells at 1 uM pretreated for 48 hrs followed by 5 uM cisplatin treatment by MTT assay; format: functional
A2780 [7] = assay: Potentiation of 1 uM cisplatin-induced toxicity in 5 uM cisplatin resistant human A2780 cells at 0.5 uM pretreated for 48 hrs followed by 5 uM cisplatin treatment by MTT assay; format: functional
A2780 [8] = assay: Potentiation of 1 uM cisplatin-induced toxicity in 5 uM cisplatin resistant human A2780 cells at 0.25 uM pretreated for 48 hrs followed by 5 uM cisplatin treatment by MTT assay; format: functional
KYSE-510 [9] = assay: Potentiation of 0.5 uM cisplatin-induced toxicity in 0.5 uM cisplatin resistant human KYSE-510 cells at 0.25 uM pretreated for 48 hrs followed by 0.5 uM cisplatin treatment by MTT assay; format: functional
CAL-27 [10] = assay: Potentiation of 1 uM cisplatin-induced toxicity in 1 uM cisplatin resistant human CAL27 cells at 1.5 uM pretreated for 48 hrs followed by 1 uM cisplatin treatment by MTT assay; format: functional
CAL-27 [11] = assay: Potentiation of 1 uM cisplatin-induced toxicity in 1 uM cisplatin resistant human CAL27 cells at 0.5 uM pretreated for 48 hrs followed by 1 uM cisplatin treatment by MTT assay; format: functional
CAL-27 [12] = assay: Potentiation of 1 uM cisplatin-induced toxicity in 1 uM cisplatin resistant human CAL27 cells at 0.25 uM pretreated for 48 hrs followed by 1 uM cisplatin treatment by MTT assay; format: functional
MDA-MB-231 [13] = assay: Potentiation of 5 uM cisplatin-induced toxicity in 1 uM cisplatin resistant human MDA-MB-231 cells at 0.25 uM pretreated for 48 hrs followed by 1 uM cisplatin treatment by MTT assay; format: functional
A2780 [14] = assay: Potentiation of cisplatin-induced toxicity in cisplatin resistant human A2780 cells at 1 uM pretreated for 48 hrs followed by cisplatin treatment by MTT assay; format: functional
Outline: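 Resistant sublines pretreated 48 h with 1 μM HDAC inhibitor, then cisplatin over a concentration range for 72 h; MTT viability read at 544/690 nm. Cisplatin IC50 from four-parameter logistic fit of pooled data (≥3 experiments, triplicate); shift factor = IC50 of cisplatin alone divided by IC50 of the combination.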

Histone deacetylase 2 = Histone deacetylase 2 (Homo sapiens, UniProt Q92769); assay: Inhibition of human HDAC2 by fluorescence assay
Sequence of Histone deacetylase 2 (Q92769 whole entry): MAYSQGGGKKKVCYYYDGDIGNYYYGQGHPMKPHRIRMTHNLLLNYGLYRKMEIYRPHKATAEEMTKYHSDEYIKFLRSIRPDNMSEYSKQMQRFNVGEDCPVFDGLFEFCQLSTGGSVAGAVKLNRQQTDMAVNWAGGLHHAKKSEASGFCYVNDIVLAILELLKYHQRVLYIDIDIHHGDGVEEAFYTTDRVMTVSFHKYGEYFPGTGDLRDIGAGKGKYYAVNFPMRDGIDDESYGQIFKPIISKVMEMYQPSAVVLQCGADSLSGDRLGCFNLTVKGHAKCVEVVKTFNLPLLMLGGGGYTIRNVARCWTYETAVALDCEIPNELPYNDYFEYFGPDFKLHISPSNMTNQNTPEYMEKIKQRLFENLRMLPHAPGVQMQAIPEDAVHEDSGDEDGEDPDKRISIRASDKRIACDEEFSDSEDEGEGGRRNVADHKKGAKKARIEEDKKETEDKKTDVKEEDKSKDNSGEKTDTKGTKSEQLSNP

Histone deacetylase [15] = assay: Inhibition of HDAC in cisplatin resistant human CAL27 cells after 18 hrs by fluorescence assay; format: cell-based; details: cal-27
Histone deacetylase [16] = assay: Inhibition of HDAC in cisplatin resistant human MDA-MB-231 cells after 18 hrs by fluorescence assay; format: cell-based
KYSE-510 [17] = assay: Cytotoxicity against cisplatin resistant human KYSE-510 cells after 72 hrs by MTT assay; format: functional, cell-based; details: KYSE-510, 72 h
A2780 [18] = assay: Potentiation of 20 uM cisplatin-induced toxicity in 5 uM cisplatin resistant human A2780 cells at 1 uM pretreated for 48 hrs followed by 5 uM cisplatin treatment by MTT assay; format: functional
KYSE-510 [19] = assay: Potentiation of 8 uM cisplatin-induced toxicity in 0.5 uM cisplatin resistant human KYSE-510 cells at 0.25 uM pretreated for 48 hrs followed by 0.5 uM cisplatin treatment by MTT assay; format: functional
CAL-27 [20] = assay: Potentiation of 45 uM cisplatin-induced toxicity in 1 uM cisplatin resistant human CAL27 cells at 1 uM pretreated for 48 hrs followed by 1 uM cisplatin treatment by MTT assay; format: functional
CAL-27 [21] = assay: Potentiation of 45 uM cisplatin-induced toxicity in 1 uM cisplatin resistant human CAL27 cells at 0.25 uM pretreated for 48 hrs followed by 1 uM cisplatin treatment by MTT assay; format: functional
MDA-MB-231 [22] = assay: Potentiation of […] cisplatin-induced toxicity in 1 uM cisplatin resistant human MDA-MB-231 cells at 0.5 uM pretreated for 48 hrs followed by 1 uM cisplatin treatment by MTT assay; format: functional
A2780 [23] = assay: Potentiation of 10 uM cisplatin-induced toxicity in 5 uM cisplatin resistant human A2780 cells at 0.25 uM pretreated for 48 hrs followed by 5 uM cisplatin treatment by MTT assay; format: functional
CAL-27 [24] = assay: Potentiation of 10 uM cisplatin-induced toxicity in 1 uM cisplatin resistant human CAL27 cells at 0.25 uM pretreated for 48 hrs followed by 1 uM cisplatin treatment by MTT assay; format: functional
A2780 [25] = assay: Potentiation of 8 uM cisplatin-induced toxicity in 5 uM cisplatin resistant human A2780 cells at 0.5 uM pretreated for 48 hrs followed by 5 uM cisplatin treatment by MTT assay; format: functional
CAL-27 [26] = assay: Potentiation of 5 uM cisplatin-induced toxicity in 1 uM cisplatin resistant human CAL27 cells at 0.25 uM pretreated for 48 hrs followed by 1 uM cisplatin treatment by MTT assay; format: functional
[27] = system: A2780 CisR (Homo sapiens); assay: cells; details: 72 h

With `Cc1cc(C)cc(C(=O)NOCCCCCC(=O)NO)c1` the Activity (A2780 [1]) was “Dose-dependent effect”, the “fractional inhibitory concentration index (FICI)” value (A2780 [1]) was 0.64 and the Activity (A2780 [2]) was “Dose-dependent effect”. For the same compound, the “fractional inhibitory concentration index (FICI)” value (A2780 [2]) was 0.85, the Activity (KYSE-510 [3]) was “Dose-dependent effect” and the “fractional inhibitory concentration index (FICI)” value (KYSE-510 [3]) was 0.05. For the same compound, the Activity (KYSE-510 [4]) was “Dose-dependent effect”, the “fractional inhibitory concentration index (FICI)” value (KYSE-510 [4]) was 0.07 and the Activity (KYSE-510 [5]) was “Dose-dependent effect”. The “fractional inhibitory concentration index (FICI)” value (KYSE-510 [5]) was 0.1, the Activity (A2780 [6]) was “Dose-dependent effect” and the “fractional inhibitory concentration index (FICI)” value (A2780 [6]) was 0.82. For the same compound, the Activity (A2780 [7]) was “Dose-dependent effect”, the “fractional inhibitory concentration index (FICI)” value (A2780 [7]) was 0.85 and the Activity (A2780 [8]) was “Dose-dependent effect”. The Activity (KYSE-510 [9]) was “Dose-dependent effect”, the “fractional inhibitory concentration index (FICI)” value (KYSE-510 [9]) was 0.18 and the Activity (CAL-27 [10]) was “Dose-dependent effect”. For the same compound, the “fractional inhibitory concentration index (FICI)” value (CAL-27 [10]) was 0.48, the Activity (CAL-27 [11]) was “Dose-dependent effect” and the “fractional inhibitory concentration index (FICI)” value (CAL-27 [11]) was <0.2. For the same compound, the Activity (CAL-27 [12]) was “Dose-dependent effect”, the “fractional inhibitory concentration index (FICI)” value (CAL-27 [12]) was <0.2 and the Activity (MDA-MB-231 [13]) was “Dose-dependent effect”. The “fractional inhibitory concentration index (FICI)” value (MDA-MB-231 [13]) was <0.2, the Activity (A2780 [14]) was “Dose-dependent effect” and the fold change (FC) (A2780 [14]) was 4.02. The IC50 (Histone deacetylase 2) was 881 nM, the IC50 (Histone deacetylase [15]) was 360 nM and the IC50 (Histone deacetylase [16]) was 410 nM. The IC50 (KYSE-510 [17]) was 2480 nM, the Activity (A2780 [18]) was “Dose-dependent effect” and the “fractional inhibitory concentration index (FICI)” value (A2780 [18]) was 0.49. The Activity (KYSE-510 [19]) was “Dose-dependent effect”, the “fractional inhibitory concentration index (FICI)” value (KYSE-510 [19]) was 0.18 and the Activity (CAL-27 [20]) was “Dose-dependent effect”. The “fractional inhibitory concentration index (FICI)” value (CAL-27 [20]) was 0.27, the Activity (CAL-27 [21]) was “Dose-dependent effect” and the “fractional inhibitory concentration index (FICI)” value (CAL-27 [21]) was 0.27. The Activity (MDA-MB-231 [22]) was “Dose-dependent effect”, the “fractional inhibitory concentration index (FICI)” value (MDA-MB-231 [22]) was 0.81 and the Activity (A2780 [23]) was “Dose-dependent effect”. For the same compound, the “fractional inhibitory concentration index (FICI)” value (A2780 [23]) was 0.78, the Activity (CAL-27 [24]) was “Dose-dependent effect” and the “fractional inhibitory concentration index (FICI)” value (CAL-27 [24]) was 0.85. The Activity (A2780 [25]) was “Dose-dependent effect”, the “fractional inhibitory concentration index (FICI)” value (A2780 [25]) was 0.66 and the Activity (CAL-27 [26]) was “Dose-dependent effect”. The IC50 [27] was 320 nM.
